Data as given in ChEMBL document CHEMBL1135806, “Synthesis, biological evaluation, and quantitative structure-activity relationship analysis of new Schiff bases of hydroxysemicarbazide as potential antitumor agents” (J Med Chem, 2002).

Each compound was assayed on L1210 (assay: Activity against lymphocytic murine leukemia cell line L1210 using MTS/PES microculture tetrazolium assay). Conditions: Mus musculus.
Type: functional, cell-based
How it was run: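 L1210 cells kept in RPMI-1640 with 10% FBS and penicillin/streptomycin, 37 °C, 5% CO2. Seeded at 1×10^5/mL. DMSO stocks diluted in medium to six concentrations, 2×10⁻³ to 1×10⁻⁸ M, in triplicate; final DMSO 1% at top dose, otherwise <0.25%. Incubated 65 h, then MTS/PES for 3 h, A490. Inhibition relative to DMSO control; IC50 by probit regression; repeated at least twice.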

SMILES | IC50 [µM]
O=C(NO)N/N=C/c1cccc([N+](=O)[O-])c1 | 399
CC(=O)Nc1ccc(/C=N/NC(=O)NO)cc1 | 944
COc1ccc(/C=N/NC(=O)NO)cc1 | 317
O=C(NO)N/N=C/c1ccc(O)c(O)c1O | 2.7
O=C(NO)N/N=C/c1c2ccccc2c(Cl)c2ccccc12 | 5.4
O=C(NO)N/N=C/c1ccc2c(c1)OCCO2 | 178
Cc1c2ccccc2c(/C=N/NC(=O)NO)c2ccccc12 | 4.4
O=C(NO)N/N=C/c1c[nH]c2ccccc12 | 477
O=C(NO)N/N=C/c1ccc(OCc2ccccc2)cc1 | 48.1
O=C(NO)N/N=C/c1ccc([N+](=O)[O-])s1 | 10.6
O=C(NO)N/N=C/c1cc(Br)ccc1O | 10.1
N#Cc1ccc(/C=N/NC(=O)NO)cc1 | 208
COc1cccc(/C=N/NC(=O)NO)c1 | 369
COc1ccc(OC)c(/C=N/NC(=O)NO)c1 | 30.1
O=C(NO)N/N=C/c1ccc(-c2ccccc2)cc1 | 42.7
COc1ccc(/C=N/NC(=O)NO)c(O)c1 | 60.2

SMILES | IC50 [µM]
CC(C)c1ccc2occ(/C=N/NC(=O)NO)c(=O)c2c1 | 32.2
O=C(NO)N/N=C/c1cccc(C(F)(F)F)c1 | 39.5
Cc1cccc(/C=N/NC(=O)NO)n1 | 891
NNC(=O)NO | 282
O=C(NO)N/N=C/c1cc(Br)cc(Br)c1O | 7.2
O=C(NO)N/N=C/c1ccc(O)cc1O | 131
O=C(NO)N/N=C/c1cc([N+](=O)[O-])cc([N+](=O)[O-])c1O | 821
COc1cc(Br)cc(/C=N/NC(=O)NO)c1O | 37.7
CN(C)c1ccc(/C=N/NC(=O)NO)cc1 | 446
O=C(NO)N/N=C/c1cccnc1 | 607
O=C(NO)N/N=C/c1cccc(I)c1 | 80.4
O=C(NO)N/N=C/c1coc2c(Cl)cc(Cl)cc2c1=O | 28.2
O=C(NO)N/N=C/c1cc(I)cc(I)c1O | 4.7
O=C(NO)N/N=C/c1cc(Cl)cc(Cl)c1O | 6.5
COc1cc(O)c(/C=N/NC(=O)NO)c(OC)c1 | 91.4
NNC(N)=O [HYDRAZINECARBOXAMIDE] | > 2190
